From PMC4332700 (RSC advances, 2015)

Assays:
α-synuclein = test: Inhibition of HFIP-induced α-syn amyloid formation; format: biochemical; conditions: for %-Inhib. of HFIP-induced α-syn amyloid formation: converted from the %-of-control ThT and CD values; for Formation of off-path (non-amyloid) precipitates in the inhibition assays: 2 vol-% HFIP assay, EGCG at 2:1 molar ratio
Procedure, shortened: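 α-Syn (85 ± 5 μM; pH 6.6, 50 mM potassium phosphate, 50 mM NaCl) stirred at 37 ± 3 °C with test compound (1–4 molar equiv), then HFIP to 2 vol% after 4 h. Aliquots diluted to 4.5 μM α-syn every 2–6 h for CD, inhibitor-matched blank, [θ]218 and Δ[θ]196 read. At 16–18 h, ThT added (8-fold excess) and emission read. Values as %-of-uninhibited-control, converted to %-inhibition; mean of ≥2 experiments.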

[1] = NMR determination of folded state population of peptides; format: physicochemical; conditions: 300K; for Folded state population (χF): based on NMR data
α-syn [2] = test: 15N-HSQC titration binding studies with 15N-labeled α-syn; conditions: for Binding locus on α-syn from titration shifts in 15N HSQC spectra: 200 or 400 µM α-syn, no added HFIP, 293 or 303 K
α-syn [3] = test: CD and visual inspection of EGCG/α-syn mixtures; format: biochemical; conditions: 100 µM α-syn, 1:1 α-syn:EGCG, 1.5 vol-% HFIP; β-sheet signature at 24 hours
α-syn [4] = conditions: on going from 1:1 to 5:1 EGCG/α-syn, published spectra; cited from earlier work
α-syn [5] = conditions: cited from earlier work

Row | Binding locus on α-syn from titration shifts in 15N HSQC spectra (α-syn [2]) | Compound | %-Inhib. of HFIP-induced α-syn amyloid formation (α-synuclein; 1 molar equiv. inhibitor) | %-Inhib. of HFIP-induced α-syn amyloid formation (α-synuclein; 2 molar equiv. inhibitor) | further results
1 |  | KCLTVW-IpGK-WITVCA (disulfide) [WW2-DS] | < 30% | ~ 50% | 
2 |  | (Ac-YTTVCIRKYTG)2 (disulfide) [AcY-VCI-YTG] |  | ~ 70% | Folded state population (χF) [1]: 0.84
3 | isolated to the C-terminus | GKWITVS-IpPK-KLTVWIp [cp-WW2] | ~ 35% | ~ 65% | 
4 | M116-E137 sequence segment | KKLTVW-IpGK-WITVSA [WW2] | ~ 50% | ~ 75% | 
5 |  | (RYTTHCHRKYE)2 (disulfide) [RY-HCH-YE] |  | ~ 70% | β-sheet population [1]: 28%; Folded state population (χF) [1]: 0.28±0.13
6 |  | RWEKRW-DRGSGR-WFYFND [mWWhp] |  | ~ 50% | Formation of off-path (non-amyloid) precipitates in the inhibition assays (α-synuclein): did not produce off-path precipitates
7 | Q109/E137-span | cyclo-(K-KLTVW-IpGK-WITVS-IpP) (head to tail) [cyclo-WW2] | ~ 75% | > 90% | Inhibitory activity on α-syn β-structure / amyloid formation (in words) (α-synuclein; 2:1 peptide to α-syn ratio, 2 vol-% HFIP): complete inhibition
8 |  | (RYTTVCIRKYE)2 (disulfide) [RY-VCI-YE] | ~ 50% | ~ 80% | 
9 |  | RGAVVTGR-NH2 [reference compound] |  | < 25% | Inhibition of α-syn amyloid fibril formation (α-syn [5]; 2:1, 1:1 and 1:2 (peptide:α-syn) molar ratios): completely inhibit; Inhibitory activity on α-syn amyloid formation (in words) (α-synuclein; 4 molar equivalents of the peptide, single experiment): absence of inhibitory activity
10 |  | RWFYFN-DRGSGK-WEKRWD [cp-mWWhp] |  | < 20% | 
11 |  | VAQKT-(N-Me)V |  |  | Inhibition of α-syn fibril formation (α-syn [5]; N-methylation of sites in residues 71–82): effective inhibitor
12 |  | RAVTW-NPATGK-WITVWE [RAVWW] |  | ~ 60% | Formation of off-path (non-amyloid) precipitates in the inhibition assays (α-synuclein): did not produce off-path precipitates

Row | Compound | Binding locus on α-syn from titration shifts in 15N HSQC spectra (α-syn [2]) | %-Inhib. of HFIP-induced α-syn amyloid formation (α-synuclein; 1 molar equiv. inhibitor) | %-Inhib. of HFIP-induced α-syn amyloid formation (α-synuclein; 2 molar equiv. inhibitor) | further results
13 | (RWTTHCHRKWE)2 (disulfide) [RW-HCH-WE] | very large shifts were observed at C-terminal sites | ~ 65% | ≥ 75% | Formation of off-path (non-amyloid) precipitates in the inhibition assays (α-synuclein): co-precipitates; β-sheet population [1]: 94%; Folded state population (χF) [1]: 0.94±0.02
14 | O=C(O[C@@H]1Cc2c(O)cc(O)cc2O[C@@H]1c1cc(O)c(O)c(O)c1)c1cc(O)c(O)c(O)c1 [EGCG, (−)-Epi-gallocatechin-3-gallate, reference compound] | shifts at C-terminal sites |  | ~ 65% | Time the random coil CD signature remained after HFIP addition (α-syn [3]): 8 h; Upfield 1H shift for most α-syn HSQC peaks (α-syn [4]): 0.04 ppm; Upfield shifts Δδ(1H) of α-syn HSQC peaks (α-syn [2]; 200 µM α-syn, 50 mM phosphate, pH 6.5, 303K, 5 molar equivalents of EGCG): 0.007 – 0.010 ppm
